“Also recorded” adds a separate entry of the source.
Tests used:
[1] = system: IMR90, immortalized lung fibroblasts; test: IC50 determination for adherent cells using SRB, IMR90; assay type: cell-based, human; settings: read-out: IC50 IMR90, 48-hour exposure, immortalized normal cell line
[2] = system: HeLa, cervical carcinoma; test: IC50 determination for adherent cells using SRB, HeLa; assay type: cell-based, human; settings: read-out: IC50 HeLa, 48-hour exposure
[3] = system: A549, non-small cell lung carcinoma; test: IC50 determination for adherent cells using SRB, A549; assay type: cell-based, human; settings: read-out: IC50 A549, 48-hour exposure
[4] = system: BT549, breast carcinoma; test: IC50 determination for adherent cells using SRB, BT549; assay type: cell-based, human; settings: for IC50: read-out: IC50 BT549, SRB
[5] = system: human cell lines U-937, HeLa, A549, BT549, IMR90; test: 48-hour cell death panel; assay type: cell-based; settings: for activity against the cell lines of Table 3 (in words): 48-hour exposure, concentrations up to 10 μM
How it was run: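 Adherent lines seeded at 5,000 (HeLa) or 2,000 (A549, BT549, IMR90) cells/well and attached 2–3 h, in RPMI-1640 or, for IMR90, EMEM, each with 10% FBS. Test compound at 1 nM–10 μM on a half-log scale, in triplicate with 1% DMSO final, for 48 h continuous at 37 °C and 5% CO2. Cells fixed in cold 10% TCA and stained with SRB; dye read at 510 nm. IC50 from ≥3 independent experiments.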

[6] = system: U-937, lymphoma; test: IC50 determination for non-adherent cells using MTS, U-937; assay type: cell-based, human; settings: for IC50: read-out: IC50 U-937, MTS
[7] = system: multiple tumor cell lines; settings: cited from earlier work
[8] = system: glycogen synthase kinase-3β; settings: cited from earlier work
[9] = system: cells; settings: cited from earlier work
[10] = system: CEM, acute lymphoblastic leukemia; test: IC50 determination using MTS, CEM; assay type: cell-based, human; settings: read-out: IC50 CEM, 48-hour
[11] = system: Daudi, Burkitt’s lymphoma; test: IC50 determination using MTS, Daudi; assay type: cell-based, human; settings: read-out: IC50 Daudi, 48-hour
[12] = system: Jurkat, acute T-cell leukemia; test: IC50 determination using MTS, Jurkat; assay type: cell-based, human; settings: read-out: IC50 Jurkat, 48-hour
[13] = system: CA46, Burkitt’s lymphoma; test: IC50 determination using MTS, CA46; assay type: cell-based, human; settings: read-out: IC50 CA46, 48-hour
[14] = system: HL-60, acute promyelocytic leukemia; test: IC50 determination using MTS, HL-60; assay type: cell-based, human; settings: read-out: IC50 HL-60, 48-hour
[15] = system: U-937 cells; test: Cell cycle arrest in thymidine-synchronized cells; assay type: cell-based, human; settings: synchronized U-937 cells, 16 hours
[16] = system: human erythrocytes; test: Hemolysis assay using human erythrocytes; assay type: cell-based
[17] = system: anthropods; settings: cited from earlier work
[18] = system: U-937 cells; test: Western blot analysis of procaspase-3 and PARP-1 cleavage; assay type: cell-based, human; settings: 24 hours; 2×, 4×, 6× the 48-hour IC50
[19] = system: tubulin dynamics in HeLa cells; test: Tubulin confocal microscopy; assay type: cell-based, human; settings: 16 hours
[20] = system: U-937 cells; test: Apoptosis with Annexin V-FITC and propidium iodide; assay type: cell-based, human; settings: 21 hours; 4× and 6× the 48-hour IC50
[21] = mice, in vivo; cited from earlier work

COC1NC(=O)c2ccc(Br)n2C1Cc1c[nH]c(=O)n1C (single isomer, unassigned; (+)) [(+)-39, (+)-O-methyl-pre-agelastatin A]
IC50 [1]: > 10000 nM | IC50 [2]: > 10000 nM | IC50 [3]: > 10000 nM | IC50 ([4]; 48-hour exposure): > 10000 nM | activity against the cell lines of Table 3 (in words) [5]: none | IC50 ([6]; 48-hour exposure): > 10000 nM

COC1NC(=O)c2ccc(Br)n2C1Cc1c[nH]c(=O)[nH]1 (single isomer, unassigned; (+)) [(+)-53, (+)-O-methyl-pre-agelastatin D]
IC50 [1]: > 10000 nM | IC50 [2]: > 10000 nM | IC50 [3]: > 10000 nM | IC50 ([4]; 48-hour exposure): > 10000 nM | activity against the cell lines of Table 3 (in words) [5]: none | IC50 ([6]; 48-hour exposure): > 10000 nM

CN1C(=O)N[C@H]2[C@@H]3NC(=O)c4ccc(Br)n4[C@@H]3C[C@]21O [(−)-1, (−)-agelastatin A]
IC50 [1]: 1110 ± 350 nM | anti-neoplastic activity against multiple tumor cell lines [7]: modest anti-neoplastic activity | inhibition of glycogen synthase kinase-3β [8]: moderately inhibits | IC50 [2]: 708 ± 90 nM | cell cycle arrest [9]: arrest in the G2/M-phase of the cell cycle | IC50 [3]: 1050 ± 140 nM | IC50 [10]: 20 ± 2 nM | IC50 [11]: 20 ± 3 nM | IC50 [12]: 74 ± 7 nM | enhanced activity in BT549 relative to the other cell lines ([4]; 48-hour IC50 comparison): 4 × | IC50 ([4]; 48-hour exposure): 278 ± 76 nM | activity against the cell lines of Table 3 (in words) [5]: highest potency in all cell lines tested | IC50 [13]: 187 ± 71 nM | IC50 [14]: 138 ± 66 nM | cell cycle arrest [15]: dose-dependent G2/M cell cycle arrest | concentration without effect on normal red blood cells ([16]; hemolysis after 2 h): > 333 µM | hemolytic activity (nonspecific hemolysis of red blood cells) ([16]; tested at 333 μM, 2 h): none | enhanced activity in U-937 relative to the other cell lines ([6]; 48-hour IC50 comparison): 20 × | IC50 ([6]; 48-hour exposure): 67 ± 3 nM | toxicity towards anthropods [17]: exhibits toxicity | activation of procaspase-3 to caspase-3 and cleavage of PARP-1 [18]: induced dose-dependent activation of procaspase-3 to active caspase-3, and cleavage of PARP-1 | tubulin fluorescence (tubulin dynamics within cells) [19]: no change in tubulin fluorescence | phosphatidylserine exposure / PI inclusion (apoptosis) [20]: induced dose-dependent apoptosis | penetration into CNS compartments [21]: able to penetrate into CNS compartments

CN1C(=O)N[C@@]2(O)[C@@H]3NC(=O)c4ccc(Br)n4[C@@H]3C[C@@]12O [(−)-3, (−)-agelastatin C]
IC50 [1]: > 10000 nM | IC50 [2]: > 10000 nM | IC50 [3]: > 10000 nM | IC50 [10]: 2100 ± 1300 nM | IC50 [11]: 7200 ± 2900 nM | IC50 [12]: 5310 ± 350 nM | IC50 ([4]; 48-hour exposure): > 10000 nM | activity against the cell lines of Table 3 (in words) [5]: no activity; also recorded: completely abolishes activity | IC50 [13]: > 10000 nM | IC50 [14]: > 10000 nM | IC50 ([6]; 48-hour exposure): > 10000 nM

O=C1N[C@H]2[C@@H]3NC(=O)c4ccc(Br)n4[C@@H]3C[C@@]2(O)N1 [(−)-4, (−)-agelastatin D]
IC50 [1]: 2750 ± 600 nM | IC50 [2]: 1000 ± 200 nM | IC50 [3]: 920 ± 160 nM | IC50 [10]: 74 ± 25 nM | IC50 [11]: 202 ± 15 nM | IC50 [12]: 210 ± 63 nM | activity against BT549 cells (in words) ([4]; 48-hour exposure): modest activity | IC50 ([4]; 48-hour exposure): 631 ± 82 nM | IC50 [13]: 460 ± 240 nM | IC50 [14]: 540 ± 120 nM | cell cycle arrest [15]: dose-dependent G2/M cell cycle arrest | activity against U-937 cells (in words) ([6]; 48-hour exposure): reasonable activity | IC50 ([6]; 48-hour exposure): 240 ± 33 nM | activation of procaspase-3 to caspase-3 and cleavage of PARP-1 [18]: induced dose-dependent activation of procaspase-3 to active caspase-3, and cleavage of PARP-1 | tubulin fluorescence (tubulin dynamics within cells) [19]: no change in tubulin fluorescence | phosphatidylserine exposure / PI inclusion (apoptosis) [20]: induced dose-dependent apoptosis

CO[C@@]12C[C@@H]3[C@@H](NC(=O)c4ccc(Br)n43)[C@@H]1NC(=O)N2C [(−)-5, (−)-agelastatin E]
IC50 [1]: > 10000 nM | IC50 [2]: 8600 ± 810 nM | IC50 [3]: > 10000 nM | IC50 [10]: 830 ± 370 nM | IC50 [11]: 1410 ± 530 nM | IC50 [12]: 1500 ± 330 nM | IC50 ([4]; 48-hour exposure): 6900 ± 2500 nM | activity against the cell lines of Table 3 (in words) [5]: weak activity | reduction in anticancer potency relative to (−)-agelastatin A (1) ([5]; comparison of 48-hour IC50 values): > 10 fold | IC50 [13]: 2450 ± 950 nM | IC50 [14]: 4600 ± 3600 nM | IC50 ([6]; 48-hour exposure): 2560 ± 130 nM

O=C1N[C@H]2[C@@H]3NC(=O)c4cc(Br)c(Br)n4[C@@H]3C[C@@]2(O)N1 [(−)-6, (−)-agelastatin F]
IC50 [1]: > 10000 nM | IC50 [2]: > 10000 nM | IC50 [3]: > 10000 nM | IC50 [10]: > 10000 nM | IC50 [11]: > 10000 nM | IC50 [12]: > 10000 nM | IC50 ([4]; 48-hour exposure): > 10000 nM | activity against the cell lines of Table 3 (in words) [5]: no activity | IC50 [13]: > 10000 nM | IC50 [14]: > 10000 nM | IC50 ([6]; 48-hour exposure): > 10000 nM

CC(=O)O[C@H]1C(=O)[C@@]2(C)[C@H]([C@H](OC(=O)c3ccccc3)[C@]3(O)C[C@H](OC(=O)[C@H](O)[C@@H](NC(=O)c4ccccc4)c4ccccc4)C(C)=C1C3(C)C)[C@]1(OC(C)=O)CO[C@@H]1C[C@@H]2O [Taxol, reference compound]
tubulin fluorescence (tubulin dynamics within cells) [19]: heightened

(−)-O-methyl-di-epi-agelastatin A [(−)-50]
IC50 [1]: > 10000 nM | IC50 [2]: > 10000 nM | IC50 [3]: > 10000 nM | IC50 ([4]; 48-hour exposure): > 10000 nM | activity against the cell lines of Table 3 (in words) [5]: none | IC50 ([6]; 48-hour exposure): > 10000 nM

(−)-agelastatin B [(−)-2]
IC50 [1]: > 10000 nM | IC50 [2]: 4800 ± 1200 nM | IC50 [3]: > 10000 nM | IC50 [10]: 290 ± 200 nM | IC50 [11]: 460 ± 280 nM | IC50 [12]: 750 ± 440 nM | IC50 ([4]; 48-hour exposure): 4800 ± 1100 nM | activity against the cell lines of Table 3 (in words) [5]: weak activity | IC50 [13]: 1070 ± 420 nM | IC50 [14]: 2400 ± 1000 nM | IC50 ([6]; 48-hour exposure): 1060 ± 160 nM

(−)-dehydroagelastatin A [(−)-51]
IC50 [1]: > 10000 nM | IC50 [2]: > 10000 nM | IC50 [3]: > 10000 nM | IC50 ([4]; 48-hour exposure): > 10000 nM | activity against the cell lines of Table 3 (in words) [5]: none | IC50 ([6]; 48-hour exposure): > 10000 nM

(−)-di-epi-agelastatin C [(−)-52]
IC50 [1]: > 10000 nM | IC50 [2]: > 10000 nM | IC50 [3]: > 10000 nM | IC50 ([4]; 48-hour exposure): > 10000 nM | activity against the cell lines of Table 3 (in words) [5]: none | IC50 ([6]; 48-hour exposure): > 10000 nM

Reference: paper PMC3920459 (The Journal of organic chemistry, 2013)
